Laboratory results reported in ChEMBL document CHEMBL4373727, “Thienopyrimidinone Derivatives That Inhibit Bacterial tRNA (Guanine37-N1)-Methyltransferase (TrmD) by Restructuring the Active Site with a Tyrosine-Flipping Mechanism” (J Med Chem, 2019).
Converted amounts (≈) assume the structure as drawn. The source made the active and inactive calls. Unless noted, no cut-off for these calls is given here.

How the values were obtained:
Klebsiella pneumoniae [1] = assay: Bactericidal activity against Klebsiella pneumoniae ATCC 13883 assessed as reduction in CFU at 1 to 4 times MIC90 incubated for 24 hrs; format: functional, organism-based
[2] = tested on: Mycobacterium tuberculosis; assay: Antibacterial activity against Mycobacterium tuberculosis ATCC 27294 at 100 uM incubated for 7 days; format: functional, organism-based
Enterococcus faecalis [3] = assay: Antibacterial activity against Enterococcus faecalis ATCC 51299 at 100 uM incubated for 24 hrs; format: functional, organism-based
How it was run: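 Single-concentration screen in brain heart infusion broth. Log-phase cells at ~5×10^5 cells/mL were grown with 100 μM compound for 24 h at 37 °C. Growth was read as OD600 and expressed as a percentage of untreated wells. DMSO and blank controls were included.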

Pseudomonas aeruginosa [4] = assay: Bactericidal activity against Pseudomonas aeruginosa PA14 assessed as reduction in CFU at 1 to 4 times MIC90 incubated for 24 hrs; format: functional, organism-based
Acinetobacter baumannii [5] = assay: Antibacterial activity against Acinetobacter baumannii ATCC 17961 incubated for 24 hrs by serial broth microdilution method; format: functional; settings: ATCC 17961, 24 h
How it was run: (§1)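 Log-phase cultures from four colonies grown overnight at 37 °C, inoculated at ~5×10^5 cells/mL in cation-adjusted Mueller–Hinton broth with serially diluted compound. Grown 24 h at 37 °C, then OD600 read. MIC50/MIC90 are the concentrations giving 50%/90% growth inhibition relative to drug-free controls. Two independent experiments in duplicate.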

[6] = target: T1, tRNA (guanine-N(1)-)-methyltransferase (Pseudomonas aeruginosa (strain ATCC 15692 / DSM 22644 / CIP 104116 / JCM14847 / LMG 12228 / 1C / PRS 101 / PAO1), UniProt Q9HXQ1); assay: Inhibition of Pseudomonas aeruginosa tRNA (guanine(37)-N1)-methyltransferase (Leu5 to Asp25 residues) expressed in Escherichia coli BL21 (DE3) Rosetta T1R cells assessed as reduction in S-adenosyl-L-homocysteine production preincubated for 15 mins followed by 1.5 uM of tRNALeu(CAG) substrate and SAM addition and measured after 45 mins by MTase-Glo assay
T1 sequence (Q9HXQ1 whole entry): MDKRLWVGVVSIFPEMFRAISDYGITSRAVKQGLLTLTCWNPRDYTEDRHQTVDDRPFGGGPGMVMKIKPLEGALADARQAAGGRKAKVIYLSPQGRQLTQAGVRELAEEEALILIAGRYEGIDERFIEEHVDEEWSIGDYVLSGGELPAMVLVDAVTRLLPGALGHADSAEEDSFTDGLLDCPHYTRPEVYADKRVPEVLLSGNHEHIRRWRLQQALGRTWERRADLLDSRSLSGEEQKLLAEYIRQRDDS
How it was run: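 MTase-Glo luminescence assay. 8 nM TrmD preincubated 15 min at ambient temperature with serially diluted inhibitor (0–500 μM) in 50 mM Tris-HCl pH 8.0, 80 mM NaCl, 1 mM MgCl2, 0.5 mM DTT, 0.01% Triton X-100. Reaction with 2 μM SAM and tRNALeu(CAG), 45 min at 37 °C. Detection 30 min in the dark, SAH read against a standard curve. IC50 by nonlinear regression. Two independent experiments in duplicate.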

Salmonella enteritidis [7] = assay: Bactericidal activity against Salmonella enteritidis ATCC 13076 assessed as reduction in CFU at 1 to 4 times MIC90 incubated for 24 hrs; format: functional; settings: Salmonella enterica subsp. enterica serovar Enteritidis
[8] = tested on: Mycolicibacterium smegmatis; assay: Antibacterial activity against Mycolicibacterium smegmatis MC2 155 incubated for 24 hrs by serial broth microdilution method; format: functional; settings: MC2 155, 24 h
How it was run: (§2)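 Growth read by OD600. MRSA in cation-adjusted Mueller–Hinton broth, M. smegmatis in complete 7H9. MIC50 and MIC90 are 50% and 90% growth inhibition versus drug-free controls. Two independent experiments, each in duplicate.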

Streptococcus pneumoniae [9] = assay: Antibacterial activity against Streptococcus pneumoniae ATCC 49619 at 100 uM incubated for 24 hrs; format: functional, organism-based
How it was run: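 Single 100 μM screen in MH medium with 3% defibrinated sheep blood at 37 °C under 5% CO2, ~5×10^5 cells/mL, 24 h.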

[10] = tested on: Mycolicibacterium smegmatis; assay: Bactericidal activity against Mycolicibacterium smegmatis MC2 155 assessed as reduction in CFU at 1 to 4 times MIC90 incubated for 24 hrs; format: functional; settings: MC2 155, 24 h, read-out: MBC99.9
[11] = tested on: Mycobacterium tuberculosis; assay: Antibacterial activity against Mycobacterium tuberculosis ATCC 27294 incubated for 7 days by broth dilution method; format: functional; settings: ATCC 27294, 168 h
How it was run: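 M. tuberculosis ATCC 27294 in complete 7H9 with 0.05% Tween 80, 0.5% glycerol and 10% ADC. Mid-log cells adjusted to OD600 0.1 and added 1:1 to 2-fold serial compound dilutions (highest 100 μM). Incubated 7 d at 37 °C with shaking at 80 rpm, then OD600 read. Isoniazid positive control. MIC50/MIC90 versus drug-free controls. Biological duplicates.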

[12] = tested on: Mycobacterium tuberculosis; assay: Bactericidal activity against Mycobacterium tuberculosis H37Rv assessed as reduction in CFU at 1 to 4 times MIC90 incubated for 7 days; format: functional; settings: 168 h, read-out: MBC99.9
How it was run: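 Then plated on complete 7H10 agar for CFU. Inoculum plated at time zero. MBC99.9 is a 1000-fold CFU reduction versus the time-zero inoculum.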

Escherichia coli [13] = assay: Bactericidal activity against Escherichia coli BW25113 assessed as reduction in CFU at 1 to 4 times MIC90 incubated for 24 hrs; format: functional, organism-based
Enterococcus faecalis [14] = assay: Bactericidal activity against Enterococcus faecalis ATCC 51299 assessed as reduction in CFU at 1 to 4 times MIC90 incubated for 24 hrs; format: functional, organism-based
Staphylococcus aureus [15] = assay: Antibacterial activity against methicillin-resistant Staphylococcus aureus ATCC 43300 incubated for 24 hrs by serial broth microdilution method; format: functional; settings: ATCC 43300, 24 h; how it was run: as §2
Acinetobacter baumannii [16] = assay: Bactericidal activity against Acinetobacter baumannii ATCC 17961 assessed as reduction in CFU at 1 to 4 times MIC90 incubated for 24 hrs; format: functional; settings: ATCC 17961, 24 h, read-out: MBC99.9
Escherichia coli [17] = assay: Antibacterial activity against Escherichia coli BW25113 incubated for 24 hrs by serial broth microdilution method; format: functional, organism-based; how it was run: as §1
Streptococcus pneumoniae [18] = assay: Antibacterial activity against Streptococcus pneumoniae ATCC 49619 incubated for 24 hrs by serial broth microdilution method; format: functional; settings: ATCC 49619, 24 h
How it was run: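 Cultured in MH medium plus 3% defibrinated sheep blood at 37 °C, 5% CO2. Log-phase inoculum ~5×10^5 cells/mL was exposed to serial compound dilutions for 24 h. MIC50/MIC90 are relative to drug-free controls. Two independent experiments in duplicate.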

Klebsiella pneumoniae [19] = assay: Antibacterial activity against Klebsiella pneumoniae ATCC 13883 incubated for 24 hrs by serial broth microdilution method; format: functional, organism-based; how it was run: as §1
Enterococcus faecalis [20] = assay: Antibacterial activity against Enterococcus faecalis ATCC 51299 incubated for 24 hrs by serial broth microdilution method; format: functional, organism-based
How it was run: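 Broth microdilution in brain heart infusion broth, ~5×10^5 cells/mL log-phase inoculum, serial compound dilutions, 24 h at 37 °C, OD600 read-out. MIC50/MIC90 are the concentrations giving 50%/90% growth inhibition relative to drug-free controls. Two independent experiments in duplicate.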

Erythrocyte = assay: Hemolytic activity in human RBC at 100 uM measured after 1 hr; format: ADME, cell-based
How it was run: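 Fresh human RBCs were PBS-washed and resuspended to OD600 24, then mixed 1:1 by volume with compound serially diluted in PBS. Incubated 1 h at 37 °C without shaking and centrifuged at 1000g for 15 min. Triton X-100 served as positive control. Run in triplicate.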

Staphylococcus aureus [21] = assay: Antibacterial activity against methicillin-resistant Staphylococcus aureus ATCC 43300 at 100 uM incubated for 24 hrs; format: functional, organism-based
How it was run: (§3)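 Single-concentration growth screen: 100 μM test compound with log-phase bacteria at about 5×10^5 cells/mL. Incubation 24 h at 37 °C. Growth read by OD600 and given as percent of untreated control. MRSA was grown in cation-adjusted Mueller–Hinton broth. M. smegmatis was grown in complete Middlebrook 7H9. Ampicillin and kanamycin served as positive controls.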

Staphylococcus aureus [22] = assay: Bactericidal activity against methicillin-resistant Staphylococcus aureus ATCC 43300 assessed as reduction in CFU at 1 to 4 times MIC90 incubated for 24 hrs; format: functional; settings: ATCC 43300, 24 h, read-out: MBC99.9
Salmonella enteritidis [23] = assay: Antibacterial activity against Salmonella enteritidis ATCC 13076 incubated for 24 hrs by serial broth microdilution method; format: functional; settings: Salmonella enterica subsp. enterica serovar Enteritidis; how it was run: as §1
Streptococcus pneumoniae [24] = assay: Bactericidal activity against Streptococcus pneumoniae ATCC 49619 assessed as reduction in CFU at 1 to 4 times MIC90 incubated for 24 hrs; format: functional; settings: ATCC 49619, 24 h, read-out: MBC99.9
Pseudomonas aeruginosa [25] = assay: Antibacterial activity against Pseudomonas aeruginosa PA14 incubated for 24 hrs by serial broth microdilution method; format: functional, organism-based; how it was run: as §1
[26] = tested on: Mycolicibacterium smegmatis; assay: Antibacterial activity against Mycolicibacterium smegmatis MC2 155 at 100 uM incubated for 24 hrs; format: functional, organism-based; how it was run: as §3

## CCCCCCCCCCNCc1ccc(CNC(=O)c2csc3nc[nH]c(=O)c23)cc1
Klebsiella pneumoniae [1]
  MBC99.9: inactive
[2]
  Activity: Active
Enterococcus faecalis [3]
  Activity: Active
Pseudomonas aeruginosa [4]
  MBC99.9: inactive
Acinetobacter baumannii [5]
  MIC50: > 100 µM
  MIC90: > 100 µM
[6]
  IC50: 0.025 µM
Salmonella enteritidis [7]
  MBC99.9: inactive
[8]
  MIC50: 13 µM (≈ 5.91 µg/mL)
  MIC90: 18 µM (≈ 8.18 µg/mL)
Streptococcus pneumoniae [9]
  Activity: Active
[10]
  MBC: 36 µM (≈ 16.4 µg/mL)
[11]
  MIC50: 22 µM (≈ 10 µg/mL)
  MIC90: 43 µM (≈ 19.5 µg/mL)
[12]
  MBC: 75 µM (≈ 34.1 µg/mL)
Escherichia coli [13]
  MBC99.9: inactive
Enterococcus faecalis [14]
  MBC99.9: inactive
Staphylococcus aureus [15]
  MIC50: 6 µM (≈ 2.73 µg/mL)
  MIC90: 8.5 µM (≈ 3.86 µg/mL)
Acinetobacter baumannii [16]
  MBC: > 100 µM
Escherichia coli [17]
  MIC50: inactive
  MIC90: inactive
Streptococcus pneumoniae [18]
  MIC50: 34 µM (≈ 15.5 µg/mL)
  MIC90: 56 µM (≈ 25.5 µg/mL)
Klebsiella pneumoniae [19]
  MIC50: inactive
  MIC90: inactive
Enterococcus faecalis [20]
  MIC50: inactive
  MIC90: inactive
Erythrocyte
  Activity: Non-Toxic
Staphylococcus aureus [21]
  Activity: Active
Staphylococcus aureus [22]
  MBC: 34 µM (≈ 15.5 µg/mL)
Salmonella enteritidis [23]
  MIC50: inactive
  MIC90: inactive
Streptococcus pneumoniae [24]
  MBC: > 100 µM
Pseudomonas aeruginosa [25]
  MIC50: inactive
  MIC90: inactive
[26]
  Activity: Active
